Here are results for seven molecules from ChEMBL document CHEMBL1121813, “Dihydrochalcone sweeteners. A study of the atypical temporal phenomena” (1981).

What all share (assay type): functional
For assay [1], the species on record is Homo sapiens. The experiment in a line: Percentage of judgments reporting an aftertaste at a concentration of 1000 ppm and character thereof. The essentials: (§1)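 Trained judges tasted aqueous solutions of the compounds, which had to be ≥95 weight percent pure and to have passed mutagenicity and single oral dose toxicity screening. The value is the percentage of panel judgments reporting an aftertaste. Where given, its character is recorded as sweet, bitter or bitter-sweet.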

For assay [2], the species on record is Homo sapiens. The experiment in a line: Experimentally determined perceived intensity of compound at a concentration of 1000 ppm (mean value). The essentials: (§2)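 Trained human sensory panel of judges tasted aqueous solutions of the compound. Samples had to be ≥95 weight % pure (HPLC, proton titration, Karl Fischer), non-mutagenic in five Salmonella typhimurium strains with and without microsomal activation, and non-toxic in a single-oral-dose mouse test. Perceived intensity (Ip) was read from time–intensity curves at 4- or 6-s intervals and averaged. Outliers at the 95% level were rejected by t-value. Values reported as mean (2Sm).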

Assay [3] is filed under the species Homo sapiens. The experiment in a line: Number of taste judgments per compound.
Assay [4] is filed under the species Homo sapiens. In words: Percentage of judgments reporting an aftertaste at a concentration of 2000 ppm and character thereof. The essentials:
as §1

For assay [5], the species on record is Homo sapiens. The experiment in a line: Experimentally determined perceived intensity of compound at a concentration of 2000 ppm (mean value). The essentials: as §2
The species named for assay [6] is Homo sapiens. The experiment in a line: Intensity calculated on a weight basis relative to an 85500 ppm sucrose solution at a concentration of 1011 ppm (mean value). The essentials: (§3)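 Trained human panel tasted aqueous solutions of purity-checked (≥95 weight percent) compounds cleared for mutagenicity and mouse oral toxicity. Weight-basis intensity I_w = perceived intensity × (85500 ppm sucrose / compound concentration in ppm). The mean is reported with 2S_m limits; data deviating excessively at 95% confidence were rejected by the t-value method.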

Assay [7] is filed under the species Homo sapiens. The experiment in a line: Bitter character at a concentration of 1011 ppm (mean value). The essentials: (§4)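 Trained human panel tasted aqueous solutions. Each judge reported whether there was an aftertaste and its character (sweet, bitter or bitter-sweet). The value is the percentage of judgments reporting a bitter aftertaste.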
The species named for assay [8] is Homo sapiens. The experiment in a line: Percentage of judgments reporting an aftertaste at a concentration of 1011 ppm and character thereof; Bitter-sweet. The essentials:
as §1

For assay [9], the species on record is Homo sapiens. The experiment in a line: Sweet character at a concentration of 1011 ppm (mean value).
Assay [10] is filed under the species Homo sapiens. The experiment in a line: Other taste character at a concentration of 1011 ppm (mean value). The essentials:
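Trained human panel tasted aqueous solutions of each compound. Aftertaste is scored as the percentage of judgments reporting one, with its character coded sweet (s), bitter (b) or bitter-sweet (bs).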

The species named for assay [11] is Homo sapiens. In words: Intensity calculated on a molar basis relative to a 0.25 M sucrose solution at a concentration of 1011 ppm (mean value). The essentials: (§5)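 Trained human judges tasted aqueous solutions of the test compound; compounds were first required to be ≥95 weight percent pure and free of mutagenicity (five Salmonella typhimurium strains, ± microsomal activation) and of single oral dose mouse toxicity. Molar intensity I_m = perceived intensity × (0.25 M sucrose / compound molar concentration). The mean is reported with 2S_m limits; outliers were rejected at 95% confidence by t-value.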

The species entered for assay [12] is Homo sapiens. In words: Sour character at a concentration of 1011 ppm (mean value).
The species named for assay [13] is Homo sapiens. In words: Sweet / Bitter character at a concentration of 1011 ppm (mean value).
The species entered for assay [14] is Homo sapiens. The experiment in a line: Salty character at a concentration of 1011 ppm (mean value).
The species entered for assay [15] is Homo sapiens. In words: Experimentally determined perceived intensity of compound at a concentration of 1011 ppm (mean value). The essentials: as §2
Assay [16] is filed under the species Homo sapiens. The experiment in a line: Sweet character at a concentration of 720 ppm (mean value).
The species entered for assay [17] is Homo sapiens. In words: Salty character at a concentration of 720 ppm (mean value).
Assay [18] is filed under the species Homo sapiens. In words: Experimentally determined perceived intensity of compound at a concentration of 720 ppm (mean value). The essentials:
as §2

The species entered for assay [19] is Homo sapiens. The experiment in a line: Sour character at a concentration of 720 ppm (mean value).
Assay [20] is filed under the species Homo sapiens. The experiment in a line: Intensity calculated on a weight basis relative to an 85500 ppm sucrose solution at a concentration of 720 ppm (mean value). The essentials:
as §3

For assay [21], the species on record is Homo sapiens. The experiment in a line: Bitter character at a concentration of 720 ppm (mean value). The essentials: as §4
For assay [22], the species on record is Homo sapiens. The experiment in a line: Sweet / Bitter character at a concentration of 720 ppm (mean value); 50/50.
For assay [23], the species on record is Homo sapiens. In words: Percentage of judgments reporting an aftertaste at a concentration of 720 ppm and character thereof.
The species named for assay [24] is Homo sapiens. The experiment in a line: Other taste character at a concentration of 720 ppm (mean value). The essentials:
(§6)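 Trained human sensory panel (Swartz method) tasted dilute aqueous solutions of the compounds, which had to be ≥95 weight percent pure and free of mutagenicity and toxicity. Taste character is reported as the mean value with 2S_m limits. Data deviating excessively at the 95% confidence level were rejected by the t-value method.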

Assay [25] is filed under the species Homo sapiens. In words: Intensity calculated on a molar basis relative to a 0.25 M sucrose solution at a concentration of 720 ppm (mean value). The essentials: as §5
For assay [26], the species on record is Homo sapiens. The experiment in a line: Intensity calculated on a weight basis relative to an 85500 ppm sucrose solution at a concentration of 249 ppm (mean value). The essentials: as §3
Assay [27] is filed under the species Homo sapiens. The experiment in a line: Intensity calculated on a molar basis relative to a 0.25 M sucrose solution at a concentration of 249 ppm (mean value). The essentials:
as §5

Assay [28] is filed under the species Homo sapiens. In words: Experimentally determined perceived intensity of compound at a concentration of 249 ppm (mean value). The essentials:
as §2

Assay [29] is filed under the species Homo sapiens. In words: Bitter character at a concentration of 249 ppm (mean value). The essentials:
as §4

Assay [30] is filed under the species Homo sapiens. In words: Salty character at a concentration of 249 ppm (mean value).
The species entered for assay [31] is Homo sapiens. The experiment in a line: Sweet character at a concentration of 249 ppm (mean value).
The species entered for assay [32] is Homo sapiens. In words: Other taste character at a concentration of 249 ppm (mean value). The essentials:
as §6

The species entered for assay [33] is Homo sapiens. The experiment in a line: Sweet / Bitter character at a concentration of 249 ppm (mean value); 97/3.
The species named for assay [34] is Homo sapiens. In words: Sour character at a concentration of 249 ppm (mean value).
The species entered for assay [35] is Homo sapiens. In words: Percentage of judgments reporting an aftertaste at a concentration of 249 ppm and character thereof. The essentials: as §1

Take `COc1ccc(CNC(=O)c2c(O)cc(O)cc2O)cc1O`: the Judgments in the assay listed under Homo sapiens [1] is 0; in the assay filed under Homo sapiens [3], 1. Further, in the assay listed under Homo sapiens [2], the IP was determined as 0.

For the molecule `CNc1ccc(CCC(=O)c2c(O)cc(OCC(=O)[O-])cc2O)cc1O.[Na+]`, the Judgments in the assay listed under Homo sapiens [4] was determined as 0; in the assay filed under Homo sapiens [3] it was 1. Moreover, in the assay listed under Homo sapiens [5], the IP was 0.

For the molecule `COc1ccc(CCc2noc3cc(OCCCS(=O)(=O)[O-])cc(O)c23)cc1O.[K+]`, the IW in the assay filed under Homo sapiens [6] is reported as 41. Also, the Taste character in the assay listed under Homo sapiens [7] is 38; in the assay filed under Homo sapiens [9], 41; in the assay filed under Homo sapiens [10] it was 21; in the assay filed under Homo sapiens [12], 0; in the assay filed under Homo sapiens [13], 52; in the assay listed under Homo sapiens [14], 0. Besides, the Judgments is on record as 100 in the assay listed under Homo sapiens [8] and 12 in the assay listed under Homo sapiens [3]. Moreover, in the assay listed under Homo sapiens [11], the IM is 56. Also, in the assay filed under Homo sapiens [15], the IP came to 0.49.

In the case of `COc1ccc(CNC(=O)c2c(O)cc(OCC(=O)[O-])cc2O)cc1O.[Na+]`, the Judgments in the assay listed under Homo sapiens [4] is on record as 0; in the assay filed under Homo sapiens [3], 1. For the same molecule, in the assay listed under Homo sapiens [5], the IP is recorded as 0.

On to `COc1ccc(CCC(=O)c2c(O)cc(OCCCN)cc2O)cc1O`, for which the Taste character in the assay filed under Homo sapiens [16] turned out to be 50; in the assay filed under Homo sapiens [17], 0; in the assay listed under Homo sapiens [19], 0; in the assay listed under Homo sapiens [21], 50; in the assay filed under Homo sapiens [22], 50; in the assay filed under Homo sapiens [24] it was 0. Besides, the IP in the assay filed under Homo sapiens [18] came out at 1.5. The IW in the assay filed under Homo sapiens [20] was 180. The Judgments in the assay filed under Homo sapiens [23] was 100; in the assay listed under Homo sapiens [3] it was 1. Besides, in the assay listed under Homo sapiens [25], the IM is 190.

Regarding `COc1ccc(CCC(=O)c2c(O)cc(OC(CC(O)CO)C(=O)[O-])cc2O)cc1O.[Na+]` (stereo not given), the Judgments is listed as 0 in the assay filed under Homo sapiens [4] and 1 in the assay listed under Homo sapiens [3]. For the same molecule, the IP in the assay filed under Homo sapiens [5] is reported as 0.

Consider `COc1ccc(CCC(=O)c2c(O)cc(OCC(=O)CC(=O)[O-])cc2O)cc1O.[Na+]`, for which the IW in the assay filed under Homo sapiens [26] is on record as 310. The IM in the assay filed under Homo sapiens [27] is 380. Further, the IP in the assay filed under Homo sapiens [28] came to 0.89. Also, the Taste character was determined as 3 in the assay listed under Homo sapiens [29]; 0 in the assay filed under Homo sapiens [30]; 85 in the assay listed under Homo sapiens [31]; 12 in the assay filed under Homo sapiens [32]; 97 in the assay filed under Homo sapiens [33]; 0 in the assay listed under Homo sapiens [34]. For the same molecule, the Judgments worked out at 24 in the assay filed under Homo sapiens [3] and 100 in the assay filed under Homo sapiens [35].
